Results taken from ChEMBL document CHEMBL1914423, “New imidazo[2,1-b]thiazole derivatives: synthesis, in vitro anticancer evaluation, and in silico studies” (Eur J Med Chem, 2011).

Legend:
UACC-62 = test: Antiproliferative activity against human UACC62 cells after 48 hrs by MTT assay; assay type: functional, cell-based; details: UACC-62, 48 h
LOX IMVI = test: Antiproliferative activity against human LOXIMVI cells after 48 hrs by MTT assay; assay type: functional, cell-based
SK-MEL-5 = test: Antiproliferative activity against human SK-MEL-5 cells after 48 hrs by MTT assay; assay type: functional, cell-based; details: SK-MEL-5, 48 h
SK-MEL-2 = test: Antiproliferative activity against human SK-MEL-2 cells after 48 hrs by MTT assay; assay type: functional, cell-based; details: SK-MEL-2, 48 h
MDA-MB-435 = test: Antiproliferative activity against human MDA-MB-435 cells after 48 hrs by MTT assay; assay type: functional, cell-based; details: MDA-MB-435, 48 h
Malme-3M = test: Antiproliferative activity against human MALME-3M cells after 48 hrs by MTT assay; assay type: functional, cell-based
786-0 = test: Anticancer activity against human 786-0 cells after 48 hrs by SRB assay; assay type: functional; details: 786-0, 48 h
How it was run: (§1)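 NCI five-dose screen. Cells in RPMI 1640 with 5% FBS and 2 mM L-glutamine, seeded at 5000–40,000 cells/well according to doubling time, then pre-incubated 24 h at 37 °C in 5% CO2. Drugs dissolved in DMSO, five concentrations by 10-fold or 1/2-log dilution. Cells fixed with TCA, SRB-stained, A515 read. IC50 solved from [(Ti−Tz)/(C−Tz)]×100 = 50.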

SK-OV-3 = test: Anticancer activity against human SKOV3 cells after 48 hrs by SRB assay; assay type: functional; details: SK-OV-3, 48 h
BT-549 = test: Anticancer activity against human BT549 cells after 48 hrs by SRB assay; assay type: functional; details: BT-549, 48 h; how it was run: as §1
[1] = read-out: LC50 (the source's name)

## O=C(NCCNc1nccc(-c2c(-c3cccc(O)c3)nc3sccn23)n1)c1ccccc1
UACC-62
  IC50: 211 nM
LOX IMVI
  IC50: 3220 nM
SK-MEL-5
  IC50: 4150 nM
SK-MEL-2
  IC50: 2940 nM
MDA-MB-435
  IC50: 578 nM
Malme-3M
  IC50: 205 nM

## O=C(NCCNc1nccc(-c2c(-c3cccc(O)c3)nc3sccn23)n1)c1ccccc1O
786-0
  GI50: 6.25 µM
  TGI: 43.1 µM
786-0; [1]
  CC50: > 100 µM
UACC-62
  IC50: 161 nM
LOX IMVI
  IC50: 2650 nM
SK-OV-3
  GI50: 4.31 µM
  TGI: 39.7 µM
SK-OV-3; [1]
  CC50: > 100 µM
SK-MEL-5
  IC50: 1220 nM
MDA-MB-435
  IC50: 433 nM
BT-549
  GI50: 4.74 µM
  TGI: 34.9 µM
BT-549; [1]
  CC50: > 100 µM
Malme-3M
  IC50: 152 nM
